Experimental data from different studies.

C[C@@H](N[C@H]1CCN(c2ccc(CC(=O)O)cc2)C1)c1cccc2ccccc12  Tmax (male CD-1 mouse, plasma; subcutaneous, 3 mg/kg, single dose): 60 min
Cc1c(C(=O)O)ccc2c3n(nc12)[C@@H]1[C@H](C3)N(CC2CC2)[C@@]2(C(=O)Nc3cc(Cl)ccc32)[C@H]1c1cccc(Cl)c1F  Tmax (female mouse, plasma; oral, 5 mg/kg): 282 min
Nc1ncn([C@H]2C[C@H](O)[C@@H](CO)O2)c(=O)n1  Tmax (female C57BL/6 mouse, plasma; oral, 0.4 mg/kg): 4.98 min
CCOc1ccc(N(C)S(=O)(=O)c2cc(Cl)sc2C(=O)Nc2cc(Cl)cc(C(=O)O)c2)cc1OC  Tmax (male C57BL/6 mouse, plasma; intraperitoneal, 10 mg/kg): 15 min
C[C@@H](NCCCc1cccc(C(F)(F)F)c1)c1cccc2ccccc12  Tmax (male CD-1 mouse, plasma; subcutaneous, 3 mg/kg, single dose): 15 min
CCN1CCN(Cc2ccc(NC(=O)c3ccc(C)c(NC(=O)c4cncc(-c5cccs5)c4)c3)cc2C(F)(F)F)CC1  Tmax (mouse, plasma; intraperitoneal, 20 mg/kg, single dose): 30 min
CC(=O)O[C@@]12CO[C@@H]1C[C@H](O)[C@@]1(C)C(=O)[C@H](O)C3=C(C)[C@@H](OC(=O)[C@H](O)[C@@H](NC(=O)OC(C)(C)C)c4ccccc4)C[C@@](O)([C@@H](OC(=O)c4ccccc4)[C@H]21)C3(C)C  Tmax (male Kunming mouse, liver; oral, 20 mg/kg): 30 min
Cc1cc2sc(N)nc2c2cccnc12  Tmax (female BALB/c mouse, plasma; intraperitoneal, 30 mg/kg, single dose): 15 min
CC(C(=O)Nc1c(F)cccc1F)N1CCN(c2ccccc2)CC1 (centres unmarked)  Tmax (female C57BL/6 mouse, brain; intraperitoneal, 10 mg/kg): 15 min
COc1cc2c(NC3CCN(CCCC(=O)NCCCCCCCCCCCC(=O)N[C@H](C(=O)N4C[C@H](O)C[C@H]4C(=O)NCc4ccc(-c5scnc5C)cc4)C(C)(C)C)CC3)nc(N3CCC(F)(F)CC3)nc2cc1OCCCN1CCCC1  Tmax (male C57BL/6 mouse, plasma; intraperitoneal, 50 mg/kg, single dose): 30 min
C=CS(=O)(=O)c1ccc(Nc2nc(OCC3CCCCC3)c3nc[nH]c3n2)cc1  Tmax (male BALB/c mouse, plasma; intraperitoneal, 20 mg/kg, single dose): 4.8 min
